hiPSC survival: enhancers of human iPSC single-cell survival; 0.044% of 360,000 active; survival enhancement, % at 20 µM; AID 602274; hiPSC single-cell survival, ATPlite luminescence; 100% = ROCK inhibitor wells, 0% = DMSO; in the data active means survival enhancement above about 18%;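 further: cells exposed to compounds for 16 hours before the ATP read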
MT1-MMP act inh: inhibitors of human MT1-MMP activation; P50281; HT1080 RFP-PRO-GFP cells, GFP/RFP ratio fluorescence, overnight; percent of plate control window, DMSO zero; GFP/RFP ratio change, % at 20 µM; 0.061% of 360,000 active; AID 651647;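 active means GFP/RFP ratio change of at least 30% with cell ATP level not reduced by more than half and red fluorescence within 50% of control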
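Material – HT1080 RFP-PRO-GFP cells · Control set – DMSO wells and RFP-L50D-GFP cells · Incubation – overnight cell settling, then overnight compound exposure, 37 °C, 5% CO2 · Compound dosing – single-point 20 µM compound, 1% DMSO · Read-out – GFP/RFP fluorescence ratio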
CendR NRP1 mod: NRP-1/CendR interaction modulation | FAM-RPARPAR peptide binding to NRP-1, fluorescence polarization | inhibition, % at 25 µM | 0.85% of 360,000 active | AID 602438;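 active means inhibition or corrected inhibition above about 18%, plus a signal ratio from 0.5 to 1.5, limit read from the data, passing the limit was not always enough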
SKN-1 inh: C. elegans SKN-1 inhibition; C. elegans VP596 Pgst-4::GFP/RFP ratio, acrylamide-induced, 24 h; inhibition, % at 21.8 µM; 0.49% of 360,000 active; AID 624304;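 active means interference check ratio from 0.5 to 1.5 plus GFP to RFP signal ratio inhibition reaching or exceeding a fixed threshold, cut at about 30% in these data, passing the limit was not always enough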
Numbers without * were called inactive; · = not tested or not shown. The list is not random: actives were taken first. Their share in the collection is about 1.4%.

SMILES	hiPSC survival	MT1-MMP act inh	CendR NRP1 mod	SKN-1 inh
Nc1ccc(-c2nc3ccc([N+](=O)[O-])cc3[nH]2)cc1	-3	-2	-6	-7
C/C(Cc1ccccc1)=N\NC(=O)CNC(=O)/C=C\c1ccccc1	0	1	-6	6
O=C(Nc1ccc(Cl)cc1)C1=Cc2cc(Cl)ccc2OC1	0	2	10	13
CC(C)(C)OC(=O)C[C@H]1C/C=C\C[C@H](CC(=O)N(CCO)Cc2ccccc2)C(=O)NCCOC1=O	0	7	29*	3
NC(=O)NCCC1=CCCCC1	0	2	11	0
COc1ccc(-c2c(C#Cc3ccsc3)c3cc(-c4ccc(OC)nc4)ccc3n2C)cc1	-2	3	-9	17
CCCCSC(=S)NC1CCS(=O)(=O)C1 (stereo not drawn)	-3	0	25*	-5
S=C(Nc1ccccc1Oc1ccccc1)Nc1cccc(Cl)c1Cl	2	-3	28*	-1
Cc1ccc(CNC(=O)C2CCCN(S(=O)(=O)N3CCC(C)CC3)C2)cc1 (stereo not drawn)	0	0	-4	11
COCCN1C=C2C(=O)C(C)(OC(=O)CCC(=O)OC)C(=O)C=C2C=C1C1CC1 (stereo not drawn)	1	0	29*	21
COc1ccc(C2CC(c3ccccc3)=NN2C(=O)c2cccs2)cc1 (stereo not drawn)	-2	-8	3	37*
C1CCN(c2nc3nonc3nc2N2CCCC2)C1	22*	-3	12	-11
CCCCn1c(=O)c2c(nc3n2CCCN3Cc2ccccc2)n(C)c1=O	0	5	3	-2
O=[N+]([O-])c1ccc(Cl)c2c1C1C=CCC1C(c1ccccn1)N2 (stereo not drawn)	-1	3	28*	26
O=C1C(C=NCCN2CCOCC2)=C(O)c2ccccc21	0	-2	27*	-4
c1ccc2c(c1)CCCN2Cc1nnc2n1CCCCC2	1	-34	23*	7
CC1(C)OC(=O)C2=C(CC(CCc3ccccc3)OC2c2ccccc2)O1 (stereo not drawn)	-1	-4	0	-4
N/C(=N\OC(=O)Cc1ccccc1)c1ccc([N+](=O)[O-])cc1	1	4	-4	9
Cc1ccc(S(=O)(=O)N2[C@@H](c3ccc(C(C)(C)C)cc3)C(C(=O)O)=CC[C@H]2c2ccc(Cl)c(Cl)c2)cc1	7	-8	-27	8
CCOC(=O)C(C)Sc1nc(=O)n2ccccc2n1 (stereo not drawn)	-2	1	19*	7
Cc1cccc(N=C/C(C(=O)C(F)(F)F)=C(\O)c2ccco2)c1	0	-11	1	1
O=C(CNC(=S)N(CCCN1CCOCC1)Cc1cccs1)NCCN1CCOCC1	1	2	-3	-5
COc1ccc(C(=O)OCC(=O)N2CCCCC2)cc1[N+](=O)[O-]	0	1	12	-4
CCCCCCCCCOC(=O)C1N2C(=O)[C@@H](NC(=O)COc3ccccc3)[C@H]2SC1(C)C (stereo partly drawn)	2	2	22*	9
CC(NC(=O)c1ccccc1[N+](=O)[O-])C1CC2CCC1C2 (stereo not drawn)	0	2	-4	0
SMILES	hiPSC survival	MT1-MMP act inh	CendR NRP1 mod	SKN-1 inh
O=C(NCc1ccccn1)c1cccc(S(=O)(=O)N2CCCCC2)c1	-1	1	8	6
c1ccc(Cn2nnnc2C(c2ccccc2)N2CCN(c3nc4ccccc4s3)CC2)cc1 (stereo not drawn)	8	-11	6	13
CC(C)NC(=O)N(C)C[C@H]1Oc2ccc(NC(=O)Nc3ccc4c(c3)OCO4)cc2C(=O)N([C@H](C)CO)C[C@@H]1C	-2	-1	29*	3
Cc1nc(SCc2ccccc2)c2ccsc2n1	0	1	-8	5
CCc1ccccc1NC(=O)NC1CC2CCC(C1)N2Cc1ccco1 (stereo not drawn)	0	-5	20*	6
O=C(COC(=O)Cc1ccc(Cl)cc1)Nc1cc(S(=O)(=O)N2CCOCC2)ccc1N1CCCC1	-1	4	44*	-7
Cc1ccc2nccc(C(=O)N3CCCC(Nc4ccc(F)cc4)C3)c2c1 (stereo not drawn)	0	-8	22*	6
CCN1CCN(CC2CC3C=CC2C3)CC1 (stereo not drawn)	0	4	31*	-7
Cn1ccnc1SCC(=O)Nc1ccc([N+](=O)[O-])cn1	0	-2	3	-1
Cc1nc2sc(C(c3ccco3)N3CC(C)OC(C)C3)c(O)n2n1 (stereo not drawn)	1	0	19*	2
O=C(O)c1ccc(/C=N/N2CCN(C3c4ccccc4-c4ccccc43)CC2)cc1	0	-5	-2	5
O=C(/C=C/c1ccc(O)c(O)c1)c1ccc(S(=O)(=O)N2CCCCCC2)cc1	-2	7	22*	14
CN(C)CCCNc1c2c(nc3ccccc13)CCC2	0	-1	13	12
COC(=O)CCc1c(C)[nH]c(C(=O)OCc2ccccc2)c1C	8	-5	20*	4
CC1(Cc2cccc(C(F)(F)F)c2)C(=O)Nc2ccc(-c3ccc(F)c(Cl)c3)cc21 (stereo not drawn)	-2	-10	-6	40*
Cc1cc(OCC(=O)NCCCn2ccnc2)c2c(C)cc(=O)oc2c1	0	1	20*	-2
COc1ccc(NC2CCCN(C(=O)CCN3CCCO3)C2)cc1 (stereo not drawn)	0	1	2	5
CCCCN=Cc1c(C)[nH]n(-c2ccccc2)c1=S	0	6	9	5
Cc1nn2c(N)c(-c3ccccc3)cnc2c1-c1ccccc1	-1	-1	15	9
O=C(CN(C(=O)CNC(=O)c1ccco1)c1ccc2c(c1)OCO2)NC1CCCCC1	-2	-1	10	11
NC(=O)CSc1nnnn1-c1ccc(OC(F)(F)F)cc1	0	12	5	12
CCOC(=O)c1c(-c2cccs2)csc1NC(=O)CN1CC(C)OC(C)C1 (stereo not drawn)	3	-7	-12	37*
Cc1ccc(C(=O)NCCNC(=O)CN2CCCC2)cc1	0	-1	9	2
COc1cc(C(=O)NCC(=O)NNC(=O)CN(C)S(=O)(=O)c2ccc(Cl)cc2)cc(OC)c1OC	1	1	27*	12
Cc1cc(=O)n(CCO)c(O)c1C#N	-1	-8	-9	16
SMILES	hiPSC survival	MT1-MMP act inh	CendR NRP1 mod	SKN-1 inh
COc1ccc(S(=O)(=O)n2ccc(-c3ccc(OCCN(C)c4ccccn4)cc3)n2)cc1	-2	0	-2	45*
O=C(N/N=C/c1ccc(OC(=O)c2ccc([N+](=O)[O-])cc2)cc1)c1cccnc1	0	2	1	-20
CC(=O)N1c2c(cc(Br)cc2S(=O)(=O)NCc2ccccc2)CC1C (stereo not drawn)	0	0	-6	15
COc1cccc(/C=C/C(=O)OCC(=O)Nc2ccc(Cl)cn2)c1	0	3	4	-8
COc1ccc(-c2cc(-c3n[nH]c(=S)n3-c3cc(OC)ccc3OC)[nH]n2)cc1	-2	9	0	12
O=C(CSc1cccc2cccnc12)N/N=C/c1cccc(O)c1	4	3	-9	-1
O=C(CSc1nnc(CNC(=O)c2ccco2)o1)Nc1cccc(C(F)(F)F)c1	0	5	-1	12
COc1cccc(-c2cc3onc(-c4ccccc4)c3c(=O)n2C)c1	-2	-7	18*	-11

Assay outcomes as filed in PubChem.
